Where “and” joins values, the source holds several entries; their conditions need not be identical. Equal entries are not always repeated. Entries after “also recorded” stand apart in the source; their conditions may differ. Marks after values point to notes of the source that are not given here.
Columns and labels:
3D HepaRG [1] = experiment: Cell viability assay; assay type: cell-based, human; settings: for higher toxicity of metabolite compared to its solvent (EC50, 3D HepaRG): 2‐MPA vs β‐PGME, 2‐MAA vs EGME; for EC50: Homo sapiens, HepaRG
Summary of the method: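 HepaRG spheroids formed from 3000 cells/well in U-bottom plates, 7 days pre-exposure. Dosing: half the medium replaced with twofold-concentrated compound; plates gas-permeable sealed. Ranges: glycol ethers 10–1000 mM, acid metabolites 1–25 mM, ethanol 1–600 mM; top solutions neutralised to pH 7.4, filtered. ATP by CellTiter-Glo luminescence at 48 h and 7 days, % of untreated control. EC50 calculated. N = 3–4 biological repeats, triplicates.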

2D HepaRG = experiment: Cell viability assay; assay type: cell-based; settings: Homo sapiens
Summary of the method: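 HepaRG seeded at 2.25 × 10⁵ cells/cm² in 96-well plates 7 days before exposure; plates gas-permeable sealed. Ranges: glycol ethers 10–1000 mM, metabolites 1–25 mM, ethanol 1–600 mM. Highest-concentration solutions neutralised to pH 7.4 with NaOH, filter-sterilised. ATP by CellTiter-Glo luminescence at 48 h and 7 days, as % untreated control. EC50 calculated. N = 3–4 biological repeats, triplicates.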

[2] = Data derived from Pubchem ref PubChem (nih.gov); cited from earlier work
[3] = TK model parameter; ref Devanthéry et al. [20]; cited from earlier work
[4] = TK model parameter; ref Kerns et al. [54]; cited from earlier work
3D HepaRG [5] = experiment: Albumin ELISA assay in 3D HepaRG supernatant; assay type: cell-based, human; settings: 3D HepaRG exposed to 16 mM APAP for 48 h; untreated 78.4 ± 22.9 ng/mL
ALDH2 = experiment: Gene expression q‐RT‐PCR in HepaRG, ALDH2; assay type: cell-based, human; settings: 7‐day exposure
Summary of the method: (§1)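 HepaRG seeded at 2.25 × 10⁵ cells/cm² in 96-well plates for 7 days. RNA extracted with Qiazol/TRIzol plus glycogen. Reverse transcription with M-MLV and oligo dT. TaqMan probe qPCR program: 95°C 10 min, then 40 cycles of 95°C 15 s and 60°C 1 min.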

ADH1C = experiment: Gene expression q‐RT‐PCR in HepaRG, ADH1C; assay type: cell-based, human; settings: 7‐day exposure
Summary of the method: as §1

human hepatocytes [6] = settings: EGME, from reported Km and Vmax applying the scaling factors of this study
CYP2E1 = experiment: Gene expression q‐RT‐PCR in HepaRG, CYP2E1; assay type: cell-based, human; settings: 7‐day exposure
Summary of the method: as §1

[7] = used for β‐PGME to PG in TK model; ref Gargas et al. [55]; cited from earlier work
human hepatocytes [8] = settings: EGME; cited from earlier work
[9] = test system: ADH / ALDH in human liver S9 fraction; experiment: Inhibition of 2‐MPA formation in S9 incubations; assay type: biochemical; settings: 5 mM β‐PGME, S9, NAD+ only, 45 min
Summary of the method: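 Human liver S9 (2 mg/mL) in 100 mM potassium phosphate pH 7.4, 3 mM MgCl₂. Substrate 5 mM, chosen below ADH saturation; NAD⁺ as sole cofactor. ADH inhibitor at 50 μM or ALDH inhibitor at 10 μM, final. 5 min preincubation; cofactor starts reaction; 45 min, 37°C, 300 rpm. Stopped with ice-cold acetonitrile. Acid metabolite by HPLC-MS/MS. N = 3, duplicates. One-way ANOVA/Dunnett versus control.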

[10] = plasma binding; measured data derived from literature ref 32; cited from earlier work
[11] = S9 fraction incubation, Michaelis–Menten kinetics β‐PGME to 2‐MPA; assay type: in vitro ADME, human; settings: human, human liver S9 fraction, pH 7.4
Summary of the method: (§2)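 Human liver S9 (2 mg/mL), 100 mM phosphate pH 7.4, 3 mM MgCl₂, substrate 0.1–8 mM; 1 mM NAD⁺ plus 1 mM NADPH start the reaction after 5 min preincubation. 45 min, 37°C; cofactor-free controls; acetonitrile stop. Metabolite by HPLC-MS/MS. Km/Vmax by nonlinear Michaelis–Menten fit; CLint = Vmax/Km. Scaled via physiological factors; well-stirred model (QH 20.7 mL/min/kg, fu,inc by Hallifax–Houston). N = 3, duplicates.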

[12] = test system: human liver subcellular fraction (S9); experiment: as above; assay type: in vitro ADME
Summary of the method: as §2

[13] = cited from earlier work
[14] = S9 fraction incubation, solvent loss and metabolite formation; assay type: in vitro ADME, human; settings: human, human liver S9 fraction; for microsomal CLint at 700 μM: pH 7.4, CLint, in vitro, S9, measured, 700 μM β‐PGME; for CLint scaled at 700 μM: pH 7.4, Predicted CL int, in vivo
Summary of the method: (§3)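 S9 2 mg/mL, 100 mM phosphate pH 7.4, 3 mM MgCl₂, 1 mM NAD⁺/NADPH; substrate 700 μM, 37°C. Aliquots at 1, 12, 23, 34, 45 min quenched with 2 volumes ice-cold acetonitrile; cofactor-free controls. Elimination or formation constant from slope of ln % parent remaining or ln metabolite versus time; CLint = k × volume / S9 protein. Scaled to CLh with well-stirred model. N = 3, duplicates.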

[15] = test system: human liver subcellular fraction (S9); experiment: as above; assay type: in vitro ADME; settings: for In vitro predicted hepatic organ clearance (CL h), CLmetMPA: measured; for Predicted CL h: well‐stirred liver model
Summary of the method: as §3

[16] = Metabolite formation in the 3D HepaRG liver model; assay type: in vitro ADME, human; settings: human, 3D HepaRG spheroids
Summary of the method: (§4)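 HepaRG spheroids (79 per well, 2772 cells each) formed 7 days in ultra-low-attachment micro-arrays. Substrate added as threefold concentrate to 5 mM final; 37°C, 5% CO₂, sealed. Supernatant sampled at 1, 15, 30, 45 min and 1, 6, 24 h, acetonitrile-quenched. Metabolite by HPLC-MS/MS. Formation constant from ln concentration versus time over 60 min; CLint per million cells. fu,inc by Kilford method (1.46 × 10⁶ cells/mL); well-stirred CLh. N = 3.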

3D HepaRG [17] = experiment: Metabolite formation in the 3D HepaRG liver model; assay type: in vitro ADME, human; settings: 3D HepaRG, metabolite formation
Summary of the method: as §4

[18] = β‐PGME → 2‐MPA, S9 2 mg/mL, 45 min

COCC(=O)O [2‐MAA, 2‐Methoxyacetic acid, reference compound]
higher toxicity of metabolite compared to its solvent (EC50, 3D HepaRG) (3D HepaRG [1]): ~50 fold | EC50 (3D HepaRG [1]; 48 h): 11 mM | EC50 (3D HepaRG [1]; 168 h): 9 mM | EC50 (2D HepaRG; 48 h): 31 mM | EC50 (2D HepaRG; 168 h): 16 mM | logP [2]: −0.30

COC(C)C(=O)O (stereo not drawn) [2‐MPA, 2‐Methoxypropionic acid]
higher toxicity of metabolite compared to its solvent (EC50, 3D HepaRG) (3D HepaRG [1]): approximately fourfold; also recorded: approximately four times lower | EC50 (3D HepaRG [1]; 48 h): 46 mM | EC50 (3D HepaRG [1]; 168 h): 26 mM | EC50 (2D HepaRG; 48 h): 81 mM | EC50 (2D HepaRG; 168 h): 34 mM | Urinary excretion rate of 2‐MPA (KMPA) [3]: 0.09 h⁻¹ | Permeability coefficient (BBB) (PeMPA) [4]: 100 ×10⁻⁶ cm/s

CC(=O)Nc1ccc(O)cc1 [APAP, acetaminophen]
albumin secretion (albumin concentration in medium) (3D HepaRG [5]): 1.78 ± 0.68 ng/mL

COCCO [EGME, 2‐Methoxyethanol]
expression of ALDH2 (ALDH2): not induced | expression of ADH1C (ADH1C): not induced | calculated in vitro CLint (human hepatocytes [6]): 0.62 µL/min/mg | logP [2]: −0.80 | expression of CYP2E1 (CYP2E1): not induced | Kinetic constant EGME → EG (ethylene glycol) (CLmetPG) [7]: 5 mL/min/kg | V max (human hepatocytes [8]): 61.3 nmol/h/10^6 cells

c1ccc(-c2ccc3nc(-c4ccccc4)cn3c2)cc1 [GA11, 2,6‐diphenylimidazo[1,2‐a]pyridine]
2‐MPA formation compared to control incubations ([9]; 10 μM GA11 (ALDH inhibitor)): significantly reduced

COCC(C)O (stereo not drawn) [PGME, 1‐Methoxypropan‐2‐ol]
EC50 (3D HepaRG [1]; 168 h): 96 mM | expression of ALDH2 (ALDH2): not induced | fu,b [10]: 0.540 ^c 0.540 ^c | expression of ADH1C (ADH1C): not induced | logP [2]: −0.49 −0.49 | expression of CYP2E1 (CYP2E1): not induced

CCO [ethanol]
expression of ALDH2 (ALDH2): not induced | expression of ADH1C (ADH1C): not induced | expression of CYP2E1 (CYP2E1): not induced

Cc1cn[nH]c1 [fomepizole, 4‐methyl pyrazole]
2‐MPA formation compared to control incubations ([9]; 50 μM fomepizole (ADH inhibitor)): significantly reduced

COC(C)CO (stereo not drawn) [β‐PGME, 2‐Methoxypropan‐1‐ol]
EC50 (3D HepaRG [1]; 168 h): 86 mM | CLint scaled [11]: 0.6 ± 0.09 mL/min/kg | microsomal CLint [11]: 0.19 ± 0.03 µL/min/mg | Predicted CL h ([12]; S9, calculated (Vmax/Km), well‐stirred liver model): 0.36 ± 0.05 mL/min/kg | In vitro predicted hepatic organ clearance (CL h), CLmetMPA ([12]; S9, metabolite formation, calculated (V max/K m)): 0.36 mL/min/kg | K m [12, 18]: 5.572 ± 2.171 mM | V max [12, 18]: 1.04 ± 0.28 nmol/min/mg | fu,b [10]: 0.540 ^c 0.540 ^c | excretion of conjugated β‐PGME [13]: 3% | β‐PGME excreted as 2‐MPA ([13]; published rat studies): more than 60% | logP [2]: −0.49 −0.49 | microsomal CLint at 700 μM ([14]; metabolite formation): 40.9 ± 5.19 µL/min/mg | microsomal CLint at 700 μM ([14]; solvent loss): 3.8 ± 2.14 µL/min/mg | CLint scaled at 700 μM ([14]; S9, metabolite formation): 127 ± 16.1 mL/min/kg | CLint scaled at 700 μM ([14]; S9, solvent loss): 11.8 ± 6.67 mL/min/kg | In vitro predicted hepatic organ clearance (CL h), CLmetMPA ([15]; S9, metabolite formation): 16.4 mL/min/kg | Predicted CL h ([15]; S9, metabolite formation): 16.4 ± 0.47 mL/min/kg | In vitro predicted hepatic organ clearance (CL h), CLmetMPA ([15]; S9, solvent loss): 5 mL/min/kg | Predicted CL h ([15]; S9, solvent loss): 5.00 ± 2.52 mL/min/kg and 5.03 ± 2.52 mL/min/kg | clearance ranking based on in vitro predicted CLh values ([15]; overall generated CLh values (S9 and 3D HepaRG), reported clearance rankings): low to medium clearance compound | CLint scaled at 5 mM [16]: 28.2 ± 2.5 mL/min/kg | hepatocyte CLint at 5 mM [16]: 9.34 ± 0.83 µL/min/1e6 cells | microsomal CLint at 5 mM [16]: 9.62 ± 0.85 µL/min/mg | In vitro predicted hepatic organ clearance (CL h), CLmetMPA (3D HepaRG [17]; measured): 9.07 mL/min/kg | Predicted CL h (3D HepaRG [17]; well‐stirred liver model): 9.07 ± 0.44 mL/min/kg
